Fewer inactive variants are shown than the library holds.
B1: tRNA (parent)
chain: GUUCCGUUGGCGUAAUGGUAACGCGUCUCCCUCCUAAGGAGAAGACUGCGGGUUCGAGUCCCGUACGGAACG

Variants of: B1
Experiment: yeast fitness relative to wild type (ratio to wild type); higher = fitter; tRNA-Arg(CCU), competitive growth, 37 C, YPD
Procedure, shortened: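 Variants of the tRNA-Arg(CCU) gene were chemically synthesised with a 3% per-site mutation rate across 69 sites and placed at the native genomic locus in Saccharomyces cerevisiae. Six parallel replicates of the pooled strains were competed in YPD at 37°C for 24 hours, and gene amplicons from the start and end populations were read by 100-nucleotide paired-end sequencing. Darwinian fitness relative to wild type was derived from changes in genotype frequencies. Genotypes required ≥ 100 starting reads, and estimates < 0.5 were set to 0.5.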

Variant	yeast fitness
U35A A57U A69U	≤ 0.5
U35C A40C C61G	≤ 0.5
U35C A42C G52C	≤ 0.5
U35C G48A C55U A70G	0.56
C34U G44C U53C	≤ 0.5
U35C G38A	0.891
C34U A36G	0.696
C34U A36C	0.554
U35C C55G A57G	0.606
C34G G44U C49G C61U A69G	≤ 0.5
C34U C62A C66U	≤ 0.5
C34U C46G	0.705
C34U C46A	0.714
U35A U54G	≤ 0.5
C34U U35A A57C G58A A70U	0.586
C34U U53A	≤ 0.5
C34U C49U C61A	≤ 0.5
C34G C55A C66U	≤ 0.5
C34U G39C C49G	≤ 0.5
C34G C55A	≤ 0.5
U35C A57C G68C	≤ 0.5

Variant	yeast fitness
U35C U59C A69U	0.749
C34U G58C C60U C66G	≤ 0.5
C34U G67C	0.723
C34G A65U A70G	≤ 0.5
C34G G50C A69U	≤ 0.5
U35C G67C	0.939
U35C G67A	0.637
U35C G48A C60A	0.648
C34U G48C	0.674
C34U G39A C62U	0.607
C34U U35A C49G	0.57
C34U G38A G44C	≤ 0.5
U35C G39C U47A	≤ 0.5
U35C A40U	0.856
C34U A45C G67U A69C A70C	≤ 0.5
U35A A37G	≤ 0.5
C34G U59A	0.538
C34G U59G	0.534
U35A C55A	≤ 0.5
U35A C55U	0.564
C34U A45C A69C A70C	0.569

Variant	yeast fitness
C34U C55U C60A	≤ 0.5
C34G G39A G50C	≤ 0.5
C34U U35C A45G U54A	0.704
U35C C49U C66U	0.681
C34U U53C A69C	≤ 0.5
C34U G44C A45C C66A	0.591
C34U G41A U47A G58C G63C G67A	≤ 0.5
C34U U35C A70C	≤ 0.5
U35A U47C	0.589
C34G C55G U59C C60U	≤ 0.5
C34U C49A A69C	≤ 0.5
C34G C49A G50A	≤ 0.5
C34U A36G C49U C55G A57U G67A	≤ 0.5
U35C A36U	0.603
U35A C66U A69U	≤ 0.5
C34G A65U C66A	≤ 0.5
U35C G39C	0.747
C34G A70C	0.585
C34G A70G	0.586
C34G A70U	0.597
U35A C61U	0.765

Variant	yeast fitness
C34U G56A G67A	≤ 0.5
C34U U35C A40G U47C	≤ 0.5
C34G U47C C49U	0.638
U35C G51C C55U	≤ 0.5
C34U U54C A70U	≤ 0.5
U35C A45U G68A	0.668
C34U U53C C55U	≤ 0.5
U35C G38U C46U C55G	≤ 0.5
C34U G63C	≤ 0.5
C34U C66U A69U	≤ 0.5
U35C C60U	0.546
C34G U54C	0.569
C34G G63A	0.633
C34U G58C A70C	≤ 0.5
C34G G38C A40U G48C C49G	≤ 0.5
C34G G48C C66U	0.562
C34U G48C C66U	0.635
C34G A45C G51A A65U	0.617
U35C C61A A69U	≤ 0.5
U35C C46U	0.938

From the RNAGym collection of RNA variant scans (doi:10.1126/science.aae0568)
